Experiment [1] concerns the target CIAP (calf intestinal alkaline phosphatase) (Bos taurus, UniProt P19111). Put plainly: Alkaline phosphatase. In kind it is biochemical. Conditions: for IC50: Alkaline phosphatase IC50 ± SEM, CIAP, substrate p-NPP, pH 9.5, 37 °C, mean ± SEM, NA = No activity.
Another experiment addresses AP. Conditions: traditional AP inhibitors; ref 34g; cited from earlier work.
A further experiment relates to alkaline phosphatase. As to the kind of experiment: Enzyme inhibition kinetic study. The experiment is classed as biochemical. Conditions: inhibitor 0.00, 1.15, 2.30, 4.60 and 9.20 μM; substrate p-NPP. Summed up: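 Enzyme, buffer and pre-incubation were as in the AP inhibition assay. p-NPP was used at 10, 5, 2.5, […] and 0.625 mM. Maximum initial velocities came from the linear part of absorbance over up to 10 min. Inhibition type was assigned from Lineweaver–Burk plots of 1/V vs. 1/[S].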

The source of these data is publication PMC9042899 (RSC Advances, 2021).

Molecules are shown by their SMILES.

Sequence of CIAP (calf intestinal alkaline phosphatase) (P19111 20-506 limits assumed): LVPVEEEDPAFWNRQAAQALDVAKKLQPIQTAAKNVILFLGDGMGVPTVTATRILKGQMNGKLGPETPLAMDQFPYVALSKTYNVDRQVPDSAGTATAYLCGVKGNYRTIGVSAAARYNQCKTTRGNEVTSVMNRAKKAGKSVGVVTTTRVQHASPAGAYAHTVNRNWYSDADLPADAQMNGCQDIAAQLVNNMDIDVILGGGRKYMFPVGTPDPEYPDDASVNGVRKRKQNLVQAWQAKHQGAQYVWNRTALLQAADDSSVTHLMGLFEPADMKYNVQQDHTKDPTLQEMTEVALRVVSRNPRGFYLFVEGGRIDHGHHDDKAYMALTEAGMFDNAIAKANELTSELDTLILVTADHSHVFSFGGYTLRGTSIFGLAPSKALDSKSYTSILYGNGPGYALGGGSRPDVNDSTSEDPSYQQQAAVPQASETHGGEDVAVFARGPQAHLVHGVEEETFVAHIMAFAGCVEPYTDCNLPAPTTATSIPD

The term IC50 denotes the concentration at which inhibition is half-maximal. In experiment [1], `CN(C)c1ccc(C=C2Oc3cc(Cl)cc([N+](=O)[O-])c3C2=O)cc1` [Compound 15, 6-Chloro-2-(4-(dimethylamino)benzylidene)-4-nitrobenzofuran-3(2H)-one] registered an IC50 of 2.15 ± 0.056 µM.

As a reminder, the Ki is a dissociation constant, usually derived from enzyme kinetics or from competition with a known ligand. As for `c1ccc([C@H]2CN3CCSC3=N2)cc1` [levamisole], on AP, the inhibition constant Ki was 16 µM.

In turn, `COc1cc(C=CC(=O)c2cc(Cl)cc([N+](=O)[O-])c2O)ccc1OCc1ccccc1` [Compound 11, 3-(4-(Benzyloxy)-3-methoxyphenyl)-1-(5-chloro-2-hydroxy-3-nitrophenyl)prop-2-en-1-one] displayed an IC50 in experiment [1] of 9.56 ± 0.263 µM.

`O=C1C(=Cc2ccc(Cl)cc2)Oc2cc(Br)cc(Br)c21` [Compound 12, 4,6-Dibromo-2-(4-chlorobenzylidene)benzofuran-3(2H)-one] registered an IC50 in experiment [1] of 2.16 ± 0.048 µM.

For the molecule `COc1ccc(C=CC(=O)c2cc(Cl)cc([N+](=O)[O-])c2O)cc1` [Compound 4, 1-(5-Chloro-2-hydroxy-3-nitrophenyl)-3-(4-methoxyphenyl)prop-2-en-1-one], the IC50 in experiment [1] is 3.14 ± 0.176 µM.

`Cc1ccc(C=C2Oc3cc(Cl)cc([N+](=O)[O-])c3C2=O)c(C)c1` [Compound 18, 6-Chloro-2-(2,4-dimethylbenzylidene)-4-nitrobenzofuran-3(2H)-one] came in with an IC50 in experiment [1] of 1.15 ± 0.043 µM.

`Cc1ccc(C=CC(=O)c2cc(Cl)cc([N+](=O)[O-])c2O)c(C)c1` [Compound 8, 1-(5-Chloro-2-hydroxy-3-nitrophenyl)-3-(2,4-dimethylphenyl)prop-2-en-1-one] registered an IC50 in experiment [1] of 12.6 ± 0.298 µM.

Turning to `O=C1C(=Cc2ccc(Cl)cc2)Oc2cc(Cl)cc([N+](=O)[O-])c21` [Compound 16, 6-Chloro-2-(4-chlorobenzylidene)-4-nitrobenzofuran-3(2H)-one], in experiment [1], the IC50 worked out at 2.13 ± 0.034 µM.

In experiment [1], `O=C1C(=Cc2ccco2)Oc2cc(Br)cc(Br)c21` [Compound 14, 4,6-Dibromo-2-(furan-2-ylmethylene)benzofuran-3(2H)-one] displayed an IC50 of 4.66 ± 0.051 µM.

As for `CCCOc1ccc(C=C2Oc3cc(Cl)cc([N+](=O)[O-])c3C2=O)cc1OC` [Compound 21, 6-Chloro-2-(3-methoxy-4-propoxybenzylidene)-4-nitrobenzofuran-3(2H)-one], the IC50 in experiment [1] stood at 2.33 ± 0.059 µM.

Molecule `O=C(C=Cc1ccc(F)cc1)c1cc(Cl)cc([N+](=O)[O-])c1O` [Compound 5, 1-(5-Chloro-2-hydroxy-3-nitrophenyl)-3-(4-fluorophenyl)prop-2-en-1-one] returned an IC50 in experiment [1] of 7.55 ± 0.265 µM.

`O=C1C(=Cc2ccc(C(F)(F)F)cc2)Oc2cc(Br)cc(Br)c21` [Compound 13, 4,6-Dibromo-2-(4-(trifluoromethyl)benzylidene)benzofuran-3(2H)-one] came in with an IC50 in experiment [1] of 5.79 ± 0.081 µM.

For `CCCOc1ccc(C=CC(=O)c2cc(Cl)cc([N+](=O)[O-])c2O)cc1OC` [Compound 10, 1-(5-Chloro-2-hydroxy-3-nitrophenyl)-3-(3-methoxy-4-propoxyphenyl)prop-2-en-1-one], half-maximal inhibition in experiment [1] (IC50) required 6.97 ± 0.097 µM.

On to `O=C(C=Cc1ccco1)c1cc(Br)cc(Br)c1O` [Compound 1, 1-(3,5-Dibromo-2-hydroxyphenyl)-3-(furan-2-yl)prop-2-en-1-one], for which 4.31 ± 0.154 µM corresponded to half-maximal inhibition in experiment [1] (IC50).

For `O=C(C=Cc1cccs1)c1cc(Cl)cc([N+](=O)[O-])c1O` [Compound 9, 1-(5-Chloro-2-hydroxy-3-nitrophenyl)-3-(thiophen-2-yl)prop-2-en-1-one], in experiment [1], inhibition was half-maximal at 8.45 ± 0.245 µM (IC50).

For `Cn1c(=O)c2[nH]cnc2n(C)c1=O` [theophylline], on AP, the Ki is 82 µM.

Consider `COc1ccc(C=C2Oc3cc(Cl)cc([N+](=O)[O-])c3C2=O)cc1` [Compound 20, 6-Chloro-2-(4-methoxybenzylidene)-4-nitrobenzofuran-3(2H)-one], for which, in the experiment with alkaline phosphatase, the “type of enzyme inhibition (Lineweaver–Burk plot)” value was “non-competitive”. In experiment [1], this molecule had an IC50 of 1.05 ± 0.029 µM. In addition, the “fold higher inhibition compared to KH2PO4” value in experiment [1] (ratio of IC50 values vs standard KH2PO4) is roughly 2.6 fold.

Consider `COc1cc(C=C2Oc3cc(Cl)cc([N+](=O)[O-])c3C2=O)ccc1OCc1ccccc1` [Compound 22, 2-(4-(Benzyloxy)-3-methoxybenzylidene)-6-chloro-4-nitrobenzofuran-3(2H)-one], for which, in experiment [1], the IC50 is 5.54 ± 0.079 µM.

`CN(C)c1ccc(C=CC(=O)c2cc(Cl)cc([N+](=O)[O-])c2O)cc1` [Compound 6, 1-(5-Chloro-2-hydroxy-3-nitrophenyl)-3-(4-(dimethylamino)phenyl)prop-2-en-1-one] displayed an IC50 in experiment [1] of 3.02 ± 0.087 µM.

The molecule `O=C1C(=Cc2ccc(F)cc2)Oc2cc(Cl)cc([N+](=O)[O-])c21` [Compound 17, 6-Chloro-2-(4-fluorobenzylidene)-4-nitrobenzofuran-3(2H)-one] yielded a half-inhibitory concentration (IC50) in experiment [1] of 4.88 ± 0.086 µM. Against the preceding molecule, the IC50 is about 1.6-fold higher.

In turn, `O=C(C=Cc1ccc(Cl)cc1)c1cc(Br)cc(Br)c1O` [Compound 2, 3-(4-Chlorophenyl)-1-(3,5-dibromo-2-hydroxyphenyl)prop-2-en-1-one] came in with an IC50 in experiment [1] of 6.23 ± 0.098 µM.

`O=C1C(=Cc2cccs2)Oc2cc(Cl)cc([N+](=O)[O-])c21` [Compound 19, 6-Chloro-4-nitro-2-(thiophen-2-ylmethylene)benzofuran-3(2H)-one] displayed an IC50 in experiment [1] of 5.88 ± 0.083 µM.
